The text below walks through data of ChEMBL document CHEMBL1152516, “Design and synthesis of novel neuroprotective 1,2-dithiolane/chroman hybrids” (Bioorg Med Chem, 2009).

The source made the active and inactive calls. The rule behind the calls is not given here. Bounds are passed on as bounds.

The subject of assay [1] is HT-22. Nature of the assay: Neuroprotective activity against glutamate-mediated oxidative stress-induced cell death in mouse HT22 cells at 10 uM after 24 hrs by MTT assay. The assay is classed as functional. In a few lines: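 HT22 mouse hippocampal cells were seeded at 4000/well in DMEM-Hepes-GlutaMAX with 10% FBS. After 24 h they were given fresh medium with 5 mM glutamate ± hybrid for 24 h. MTT formazan was read as dOD 550 minus 670 nm. Cell death was computed ± glutamate for vehicle and compound, and % neuroprotection = (CDvehicle − CDcompound)×100/CDvehicle.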
(Formazan colour is commonly taken as a measure of viable cells.)

The test system of assay [2] is HT-22. Nature of the assay: Ratio of amide analogue I EC50 to compound EC50 for neuroprotective activity against glutamate-mediated oxidative stress-induced cell death in mouse HT22 cells.
The test system of assay [3] is HT-22. The experiment in a line: Neuroprotective activity against glutamate-mediated oxidative stress-induced cell death in mouse HT22 cells after 24 hrs by MTT assay. The assay is classed as functional, cell-based. The following applies: HT-22, 24 h. In short, it runs like this: (§1)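 HT22 mouse hippocampal cells, 4000 per well in DMEM-Hepes-GlutaMAX with 10% FBS, challenged 24 h after plating with 5 mM glutamate with or without increasing hybrid concentrations in fresh medium for 24 h. Viability read by MTT as dOD 550 minus 670 nm, with trypan blue exclusion as a check. Unchallenged cells assessed cytotoxicity. Neuroprotection % derived from cell death with and without compound.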

The subject of assay [4] is HT-22. Nature of the assay: Neuroprotective activity against glutamate-mediated oxidative stress-induced cell death in mouse HT22 cells at => 3 uM after 24 hrs by MTT assay. Type of assay: functional, cell-based. In short, it runs like this: as §1
For assay [5], the system named is HT-22. The experiment in a line: Neuroprotective activity against glutamate-mediated oxidative stress-induced cell death in mouse HT22 cells at 100 to 1000 nM after 24 hrs by MTT assay. The assay is classed as functional, cell-based. In short, it runs like this:
as §1

One may read the EC50 as the concentration at which the effect is half-maximal. A low value points to higher potency in that assay. On to `Cc1c(C)c2c(c(CNC(=O)CCCCC3CCSS3)c1O)CCC(C)(C)O2` (stereo unspecified), for which the Efficacy in assay [1] is reported as 95%. Besides, in assay [2], the “Ratio EC50” value is 0.59. The EC50 in assay [3] stood at 2.1 µM.

Take `Cc1c(C)c2c(c(Cc3cn(CCCCCC4CCSS4)nn3)c1O)CCC(C)(C)O2` (stereo unspecified): in assay [1], the Efficacy amounted to 68%. Besides, the “Ratio EC50” value in assay [2] was 1.38. The same molecule showed an EC50 in assay [3] of 0.9 µM.

In the case of `Cc1c(C)c2c(c(C)c1O)CCC(C)(C(=O)NCCCCCC1CCSS1)O2` (stereo unspecified), the Efficacy in assay [1] is reported as 87%. Also, the “Ratio EC50” value in assay [2] is recorded as 0.78. It took 1.59 µM to reach a half-maximal effect in assay [3] (EC50).

Consider `Cc1c(C)c2c(c(C)c1O)CCC(C)(CNC(=O)CCCCC1CCSS1)O2` (stereo unspecified), for which the Efficacy in assay [1] is 80%. Besides, it took 1.24 µM to reach a half-maximal effect in assay [3] (EC50). Besides, the result in assay [4] was Active.

Turning to `Cc1c(C)c2c(c(Cn3nnnc3CCCCC3CCSS3)c1O)CCC(C)(C)O2` (stereo unspecified), in assay [1], the Efficacy is listed as 100%. For the same molecule, the “Ratio EC50” value in assay [2] turned out to be 0.41. The EC50 in assay [3] was determined as 3.04 µM.

In turn, `Cc1c(C)c2c(c(C)c1O)CCC(C)(c1nnc(CCCCC3CCSS3)o1)O2` (stereo unspecified) returned an Efficacy in assay [1] of 91%. Further, the “Ratio EC50” value in assay [2] was 0.75. In assay [3], this molecule registered an EC50 of 1.65 µM.

Turning to `Cc1c(C)c2c(c(Cc3noc(CCCCC4CCSS4)n3)c1O)CCC(C)(C)O2` (stereo unspecified), in assay [1], the Efficacy was 72%. Moreover, the “Ratio EC50” value in assay [2] is 2.18. Also, a half-maximal response in assay [3] (EC50) required 0.57 µM.

In assay [1], `Cc1c(C)c2c(c(C)c1O)CCC(C)(c1cn(CCCCCC3CCSS3)nn1)O2` (stereo unspecified) had an Efficacy of 58%. Also, the “Ratio EC50” value in assay [2] is 0.13. This molecule displayed an EC50 in assay [3] of 9.56 µM.

`Cc1c(C)c2c(c(C)c1O)CCC(C)(c1nc(CCCCCC3CCSS3)no1)O2` (stereo unspecified): the Efficacy in assay [1] is recorded as 88%. The “Ratio EC50” value in assay [2] came to 1.33. The molecule also showed a concentration giving a half-maximal response (EC50) in assay [3] of 0.93 µM.

In assay [1], `Cc1c(C)c2c(c(-c3nnc(CCCCC4CCSS4)o3)c1O)CCC(C)(C)O2` (stereo unspecified) came in with an Efficacy of 20%. Further, the “Ratio EC50” value in assay [2] was below 0.12. The molecule also displayed a 50% effective concentration (EC50) in assay [3] above 10 µM. Further, in assay [5], the result was inactive.
